The values that follow come from ChEMBL document CHEMBL1629504, “Synthesis, antitrichinnellosis and antiprotozoal activity of some novel thieno[2,3-d]pyrimidin-4(3H)-ones containing benzimidazole ring” (2010).

Calls of active or inactive are those of the source. The rule behind the calls is not given here.

Assay [1] deals with Trichinella spiralis. As to the kind of experiment: Antitrichinellosis activity against Trichinella spiralis assessed as parasites viability at 5 ug/ml after 48 hrs by stereomicroscopy. Type of assay: functional. In outline: (§1)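 Encapsulated larvae, 100 per 1 ml physiological solution (Campbell's method), exposed to compound dissolved in DMSO at 5 µg/ml; incubated in a humid thermostatted chamber at 37 °C. Larval vitality checked by stereomicroscopy at 24 and 48 h.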

For assay [2], the system named is Paramecium caudatum. As to the kind of experiment: Antiprotozoal activity against Paramecium caudatum assessed as parasites viability at 1 ug/ml after 15-20 mins by stereomicroscopy. The assay is classed as functional. The essentials: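 Paramecia from dry-hay maceration culture; 2–3 drops of culture added to a drop of compound in DMSO (1 µg/ml) in a Petri dish. Motility and cell integrity followed stereomicroscopically over minutes after addition.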

The subject of assay [3] is Trichinella spiralis. Kind of assay: Antitrichinellosis activity against Trichinella spiralis assessed as parasites viability at 5 ug/ml after 24 hrs by stereomicroscopy. Type of assay: functional. In outline:
as §1

Assay [4] concerns Giardia muris. As to the kind of experiment: Antiprotozoal activity against Giardia muris infected in white mouse assessed as presence of cysts in mouse faeces at 0.5 ug/ml, po after 5 days by microscopy. The assay is classed as functional, organism-based. The settings on record: Feces. In outline:
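Infected white mice (five per group) dosed p.o. once daily by thin metal oesophageal probe, 0.5 µg/ml pro die as 0.5 ml DMSO solution, for 5 days; untreated and DMSO-only control groups. After the course, faeces stained with Lugol's solution and examined microscopically for cysts.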

Regarding `O=c1[nH]c(CCn2cnc3cc([N+](=O)[O-])ccc32)nc2sc3c(c12)CCCC3`, the Efficacy in assay [1] and in assay [3] was 95.05% in each case. Moreover, the outcome in assay [2] and in assay [4] was Active.

As for `CCOC(=O)c1sc2nc(CCSc3nc4cc([N+](=O)[O-])ccc4[nH]3)[nH]c(=O)c2c1C`, the figures for the Efficacy in assay [1] and in assay [3] were 80.05% and 50%, respectively. Further, the outcome in assay [2] and in assay [4] was Active.

In the case of `O=c1[nH]c(CCSc2nc3ccccc3n2[N+](=O)[O-])nc2sc3c(c12)CCCC3`, the Efficacy in assay [1] and in assay [3] was 90.1% each time. Further, the result in assay [2] and in assay [4] was Active.

As for `Cn1c(SCCc2nc3sc4c(c3c(=O)[nH]2)CCCC4)nc2ccccc21`, the Efficacy is 89.9% in assay [1] and 40.05% in assay [3]. Further, the result in assay [2] and in assay [4] was Active.

As for `CCCn1c(SCCc2nc3sc4c(c3c(=O)[nH]2)CCCC4)nc2ccccc21`, the Efficacy is 90.05% in assay [1] and 84.8% in assay [3]. Further, the result in assay [2] and in assay [4] was Active.

As for `CCOC(=O)c1sc2nc(CCSc3nc4ccccc4n3CC)[nH]c(=O)c2c1C`, the results for the Efficacy in assay [1] and in assay [3] were 59.75% and 39.07%, respectively. The result in assay [2] and in assay [4] was Active.

On to `CCOC(=O)c1sc2nc(CCSc3nc4cc(Cl)ccc4[nH]3)[nH]c(=O)c2c1C`, for which the Efficacy in assay [1] is recorded as 5.09%; in assay [3], 0%. The outcome in assay [2] and in assay [4] was Active.

As for `CCOC(=O)c1sc2nc(CCn3cnc4ccccc43)[nH]c(=O)c2c1C`, the Efficacy in assay [1] stood at 85.3%; in assay [3] it was 79.8%. Also, the result in assay [2] and in assay [4] was Active.

Turning to `CCCSc1ccc2[nH]c(NC(=O)OC)nc2c1` [ALBENDAZOLE], the values for the Efficacy in assay [1] and in assay [3] were 14.8% and 10.6%, respectively.
